Test results from ChEMBL document CHEMBL3112482, “Nonclassical antifolates, part 5. Benzodiazepine analogs as a new class of DHFR inhibitors: synthesis, antitumor testing and molecular modeling study” (Eur J Med Chem, 2014).

How the values were obtained:
[1] = target: T1, Dihydrofolate reductase (Bos taurus, UniProt P00376); assay: Inhibition of bovine liver DHFR measured for every 1 min of 10 mins
T1 sequence (P00376 whole entry): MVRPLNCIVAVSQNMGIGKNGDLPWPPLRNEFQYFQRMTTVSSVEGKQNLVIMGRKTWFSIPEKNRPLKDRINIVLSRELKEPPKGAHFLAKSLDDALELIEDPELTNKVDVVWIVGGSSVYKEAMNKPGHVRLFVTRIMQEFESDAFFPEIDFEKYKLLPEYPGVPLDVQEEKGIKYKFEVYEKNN

[2] = system: SK-MEL-2; assay: Growth inhibition of human SK-MEL-2 cells at 10 uM after 48 hrs; type: functional; details: SK-MEL-2, 48 h, read-out: GI
Method in brief: (§1)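 NCI 60-cell-line disease-oriented human tumor panel, single-dose primary screen at 10 µM. Data given as mean-graph percent growth of treated cells, reported as percent growth inhibition (GI %).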

[3] = Cytotoxicity against human breast cancer cells at 10 uM after 48 hrs; type: functional; details: Cancer cell lines
Method in brief: (§2)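 Single-dose primary screen in the NCI 60 human tumour cell line panel, run at the NCI facility. The panel covers nine subpanels: leukaemia, non-small cell lung, colon, CNS, melanoma, ovarian, renal, prostate and breast. Read-out was percent growth of treated cells, shown as a mean graph and reported as percent growth inhibition.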

[4] = Growth inhibition of human UACC257 cells at 10 uM after 48 hrs; type: functional; details: UACC-257, 48 h, read-out: GI; method in brief: as §1
[5] = system: CAKI-1; assay: Growth inhibition of human CAKI-1 cells at 10 uM after 48 hrs; type: functional; details: CAKI-1, 48 h, read-out: GI; method in brief: as §2
[6] = Cytotoxicity against human prostate cancer cells at 10 uM after 48 hrs; type: functional; details: Cancer cell lines
[7] = system: SNB-75; assay: Growth inhibition of human SNB75 cells at 10 uM after 48 hrs; type: functional; details: SNB-75, 48 h, read-out: GI; method in brief: as §1
[8] = system: A498; assay: Growth inhibition of human A498 cells at 10 uM after 48 hrs; type: functional; details: A498, 48 h, read-out: GI; method in brief: as §2
[9] = Growth inhibition of human Hs 578T cells at 10 uM after 48 hrs; type: functional; details: read-out: GI; method in brief: as §2
[10] = system: SR; assay: Growth inhibition of human SR cells at 10 uM after 48 hrs; type: functional; details: read-out: GI; method in brief: as §1
[11] = system: DU-145; assay: Growth inhibition of human DU145 cells at 10 uM after 48 hrs; type: functional; details: DU-145, 48 h, read-out: GI; method in brief: as §2
[12] = Growth inhibition of human EKVX cells at 10 uM after 48 hrs; type: functional; details: read-out: GI; method in brief: as §2
[13] = system: SK-MEL-5; assay: Growth inhibition of human SK-MEL-5 cells at 10 uM after 48 hrs; type: functional; details: SK-MEL-5, 48 h, read-out: GI; method in brief: as §1
[14] = system: SK-MEL-28; assay: Growth inhibition of human SK-MEL-28 cells at 10 uM after 48 hrs; type: functional; details: SK-MEL-28, 48 h, read-out: GI; method in brief: as §1
[15] = system: K562; assay: Growth inhibition of human K562 cells at 10 uM after 48 hrs; type: functional; details: K562, 48 h, read-out: GI; method in brief: as §2
[16] = system: SK-OV-3; assay: Growth inhibition of human SKOV3 cells at 10 uM after 48 hrs; type: functional; details: SK-OV-3, 48 h, read-out: GI; method in brief: as §1
[17] = system: UACC-62; assay: Growth inhibition of human UACC62 cells at 10 uM after 48 hrs; type: functional; details: UACC-62, 48 h, read-out: GI; method in brief: as §1
[18] = system: HOP-62; assay: Growth inhibition of human HOP62 cells at 10 uM after 48 hrs; type: functional; details: HOP-62, 48 h, read-out: GI; method in brief: as §2
[19] = system: KM12; assay: Growth inhibition of human KM12 cells at 10 uM after 48 hrs; type: functional; details: KM12, 48 h, read-out: GI; method in brief: as §2
[20] = system: MCF7; assay: Growth inhibition of human MCF7 cells at 10 uM after 48 hrs; type: functional; details: MCF7, 48 h, read-out: GI; method in brief: as §2
[21] = system: MDA-MB-435; assay: Growth inhibition of human MDA-MB-435 cells at 10 uM after 48 hrs; type: functional; details: MDA-MB-435, 48 h, read-out: GI; method in brief: as §2
[22] = system: OVCAR-3; assay: Growth inhibition of human OVCAR3 cells at 10 uM after 48 hrs; type: functional; details: OVCAR-3, 48 h, read-out: GI; method in brief: as §2
[23] = system: T47D; assay: Growth inhibition of human T47D cells at 10 uM after 48 hrs; type: functional; details: read-out: GI; method in brief: as §1
[24] = system: SNB-19; assay: Growth inhibition of human SNB19 cells at 10 uM after 48 hrs; type: functional; details: SNB-19, 48 h, read-out: GI; method in brief: as §1
[25] = system: SN12C; assay: Growth inhibition of human SN12C cells at 10 uM after 48 hrs; type: functional; details: read-out: GI; method in brief: as §1
[26] = system: MDA-MB-231; assay: Growth inhibition of human MDA-MB-231 cells at 10 uM after 48 hrs; type: functional; details: MDA-MB-231, 48 h, read-out: GI; method in brief: as §2
[27] = system: NCI-H460; assay: Growth inhibition of human NCI-H460 cells at 10 uM after 48 hrs; type: functional; details: NCI-H460, 48 h, read-out: GI; method in brief: as §2
[28] = system: NCI-H322M; assay: Growth inhibition of human NCI-H322M cells at 10 uM after 48 hrs; type: functional; details: read-out: GI; method in brief: as §2
[29] = Cytotoxicity against human CNS cancer cells at 10 uM after 48 hrs; type: functional; details: Cancer cell lines
[30] = Cytotoxicity against human leukemia cells at 10 uM after 48 hrs; type: functional; details: Leukemia cell
[31] = Cytotoxicity against human renal cancer cells at 10 uM after 48 hrs; type: functional; details: Cancer cell lines
[32] = system: 786-0; assay: Growth inhibition of human 786-0 cells at 10 uM after 48 hrs; type: functional; details: 786-0, 48 h, read-out: GI; method in brief: as §2
[33] = Growth inhibition of human OVCAR4 cells at 10 uM after 48 hrs; type: functional; details: OVCAR-4, 48 h, read-out: GI; method in brief: as §2
[34] = system: IGROV-1; assay: Growth inhibition of human IGROV1 cells at 10 uM after 48 hrs; type: functional; details: IGROV-1, 48 h, read-out: GI; method in brief: as §2
[35] = Growth inhibition of human HOP92 cells at 10 uM after 48 hrs; type: functional; details: HOP-92, 48 h, read-out: GI; method in brief: as §2
[36] = system: U-251; assay: Growth inhibition of human U251 cells at 10 uM after 48 hrs; type: functional; details: U-251, 48 h, read-out: GI; method in brief: as §1
[37] = Growth inhibition of human OVCAR5 cells at 10 uM after 48 hrs; type: functional; details: OVCAR-5, 48 h, read-out: GI; method in brief: as §2
[38] = Growth inhibition of human SF539 cells at 10 uM after 48 hrs; type: functional; details: SF-539, 48 h, read-out: GI; method in brief: as §1
[39] = system: SF-268; assay: Growth inhibition of human SF268 cells at 10 uM after 48 hrs; type: functional; details: SF-268, 48 h, read-out: GI; method in brief: as §1
[40] = Cytotoxicity against human non-small cell lung cancer cells at 10 uM after 48 hrs; type: functional; details: Cancer cell lines; method in brief: as §2
[41] = Cytotoxicity against human melanoma cells at 10 uM after 48 hrs; type: functional; details: Melanoma cell; method in brief: as §2
[42] = system: PC-3; assay: Growth inhibition of human PC3 cells at 10 uM after 48 hrs; type: functional; details: PC-3, 48 h, read-out: GI; method in brief: as §2
[43] = system: TK-10; assay: Growth inhibition of human TK10 cells at 10 uM after 48 hrs; type: functional; details: TK-10, 48 h, read-out: GI; method in brief: as §1
[44] = Growth inhibition of human NCI-ADR-RES cells at 10 uM after 48 hrs; type: functional; details: read-out: GI; method in brief: as §2
[45] = system: ACHN; assay: Growth inhibition of human ACHN cells at 10 uM after 48 hrs; type: functional; details: read-out: GI; method in brief: as §2
[46] = Cytotoxicity against human colon cancer cells at 10 uM after 48 hrs; type: functional; details: Cancer cell lines; method in brief: as §2
[47] = system: OVCAR-8; assay: Growth inhibition of human OVCAR8 cells at 10 uM after 48 hrs; type: functional; details: OVCAR-8, 48 h, read-out: GI; method in brief: as §2
[48] = Growth inhibition of human UO31 cells at 10 uM after 48 hrs; type: functional; details: UO-31, 48 h, read-out: GI; method in brief: as §1
[49] = system: A549; assay: Growth inhibition of human A549 cells at 10 uM after 48 hrs; type: functional; details: A549, 48 h, read-out: GI; method in brief: as §2
[50] = system: NCI-H23; assay: Growth inhibition of human NCI-H23 cells at 10 uM after 48 hrs; type: functional; details: NCI-H23, 48 h, read-out: GI; method in brief: as §2
[51] = system: SF-295; assay: Growth inhibition of human SF295 cells at 10 uM after 48 hrs; type: functional; details: SF-295, 48 h, read-out: GI; method in brief: as §1
[52] = read-out: LC50 (the source's name)

## Clc1cc2c(cc1Cl)NC(c1ccc(Br)cc1)=C1CCC/C(=C\c3ccc(Br)cc3)C1=N2
[1]
  IC50: 0.1 µM

## COc1ccc(/C=C2\CCCc3c2nc(C)nc3-c2ccc(OC)c(OC)c2)cc1OC
[2]
  inhibition of growth at 10 µM: 94.1%
[3]
  GI50: 15.7 µM
  LC50 (concentration killing 50% of cells): 99.2 µM
  TGI: 80.6 µM
[4]
  inhibition of growth at 10 µM: 79.8%
[5]
  inhibition of growth at 10 µM: 94.9%
[6]
  GI50: 26.9 µM
  LC50: > 100 µM
  TGI: > 100 µM
[7]
  inhibition of growth at 10 µM: 64.8%
[8]
  inhibition of growth at 10 µM: 94.1%
[9]
  inhibition of growth at 10 µM: 41%
[10]
  inhibition of growth at 10 µM: < 30%
[11]
  inhibition of growth at 10 µM: 92.7%
[12]
  inhibition of growth at 10 µM: < 30%
[13]
  inhibition of growth at 10 µM: 93.8%
[14]
  inhibition of growth at 10 µM: 77%
[15]
  inhibition of growth at 10 µM: 94.1%
[1]
  IC50: 0.1 µM
[16]
  inhibition of growth at 10 µM: 93%
[17]
  inhibition of growth at 10 µM: 89.1%
[18]
  inhibition of growth at 10 µM: 67.9%
[19]
  inhibition of growth at 10 µM: 93.8%
[20]
  inhibition of growth at 10 µM: 73.7%
[21]
  inhibition of growth at 10 µM: 98.5%
[22]
  inhibition of growth at 10 µM: 97.1%
[23]
  inhibition of growth at 10 µM: 88.8%
[24]
  inhibition of growth at 10 µM: 39.6%
[25]
  inhibition of growth at 10 µM: 94.1%
[26]
  inhibition of growth at 10 µM: 92.9%
[27]
  inhibition of growth at 10 µM: 99.4%
[28]
  inhibition of growth at 10 µM: 52.6%
[29]
  GI50: 34.2 µM
  TGI: > 100 µM
[29]; [52]
  CC50: > 100 µM
[30]
  GI50: 6.8 µM
  LC50: > 100 µM
  TGI: 92.7 µM
[31]
  CC50: 96.9 µM
  GI50: 23.7 µM
  TGI: 98.7 µM
[32]
  inhibition of growth at 10 µM: 90.8%
[33]
  inhibition of growth at 10 µM: 79.1%
[34]
  inhibition of growth at 10 µM: 75.6%
[35]
  inhibition of growth at 10 µM: 69.9%
[36]
  inhibition of growth at 10 µM: 81.8%
[37]
  inhibition of growth at 10 µM: 95.3%
[38]
  inhibition of growth at 10 µM: 82.9%
[39]
  inhibition of growth at 10 µM: 80%
[40]
  GI50: 37.8 µM
  TGI: 90.2 µM
[40]; [52]
  CC50: > 100 µM
[41]
  GI50: 26.9 µM
  TGI: > 100 µM
[41]; [52]
  CC50: > 100 µM
[42]
  inhibition of growth at 10 µM: 68%
[43]
  inhibition of growth at 10 µM: 87.8%
[44]
  inhibition of growth at 10 µM: 88.8%
[45]
  inhibition of growth at 10 µM: 90.2%
[46]
  GI50: 28.9 µM
  TGI: 88.9 µM
[46]; [52]
  CC50: > 100 µM
[47]
  inhibition of growth at 10 µM: 96.9%
[48]
  inhibition of growth at 10 µM: 65.7%
[49]
  inhibition of growth at 10 µM: 82.1%
[50]
  inhibition of growth at 10 µM: 70.9%
[51]
  inhibition of growth at 10 µM: 97%
